{
  "source": "ChEMBL document CHEMBL1154674",
  "about": "“Synthesis and evaluation of three 18F-labeled aminophenylbenzothiazoles as amyloid imaging agents” (J Med Chem, 2009)",
  "type_in_all_cases": "ADME, organism-based, Macaca mulatta",
  "key": {"[1]": {"experiment": "Drug level in normal rhesus monkey cerebellum assessed as standard uptake value at 109.4 MBq, iv after 129 mins by microPET", "conditions": "in vivo, 2.15 h"}, "[2]": {"experiment": "Drug level in normal rhesus monkey frontal cortex assessed as standard uptake value at 109.4 MBq, iv after 6.5 mins by microPET", "conditions": "in vivo"}, "[3]": {"experiment": "Drug level in normal rhesus monkey frontal cortex assessed as standard uptake value at 109.4 MBq, iv after 22.5 mins by microPET", "conditions": "in vivo, 0.375 h", "summary_of_the_method": "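Single normal rhesus monkey; each tracer given iv via the vena saphena, with 1 day between tracer injections. Dynamic μPET ran 180 min (5×60 s, 5×120 s, 9×300 s, 12×600 s). Images were reconstructed by filtered back projection with a RAMP filter. Regional time-activity curves were expressed as SUV.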"}, "[4]": {"experiment": "Drug level in normal rhesus monkey cerebellum assessed as standard uptake value at 109.4 MBq, iv after 9.5 mins by microPET", "conditions": "in vivo"}, "[5]": {"experiment": "Drug level in normal rhesus monkey white matter assessed as standard uptake value at 109.4 MBq, iv after 22.5 mins by microPET", "conditions": "in vivo, 0.375 h"}, "[6]": {"experiment": "Drug level in normal rhesus monkey parietal cortex assessed as standard uptake value at 109.4 MBq, iv after 15.5 mins by microPET", "conditions": "in vivo"}, "[7]": {"experiment": "Drug level in normal rhesus monkey parietal cortex assessed as standard uptake value at 109.4 MBq, iv after 22.5 mins by microPET", "conditions": "in vivo, 0.375 h"}, "[8]": {"experiment": "Drug level in normal rhesus monkey parietal cortex assessed as standard uptake value at 109.4 MBq, iv after 32.5 mins by microPET", "conditions": "in vivo"}, "[9]": {"experiment": "Drug level in normal rhesus monkey pons assessed as standard uptake value at 81.2 MBq, iv after 1.5 mins by microPET", "conditions": "in vivo, 0.025 h"}, "[10]": {"experiment": "Drug level in normal rhesus monkey pons assessed as standard uptake value at 81.2 MBq, iv after 145 mins by microPET", "conditions": "in vivo"}, "[11]": {"experiment": "Drug level in normal rhesus monkey parietal cortex assessed as standard uptake value at 81.2 MBq, iv after 32.5 mins by microPET", "conditions": "in vivo"}, "[12]": {"experiment": "Drug level in normal rhesus monkey parietal cortex assessed as standard uptake value at 81.2 MBq, iv after 145 mins by microPET", "conditions": "in vivo"}, "[13]": {"experiment": "Drug level in normal rhesus monkey white matter assessed as standard uptake value at 81.2 MBq, iv after 57.5 mins by microPET", "conditions": "in vivo"}, "[14]": {"experiment": "Drug level in normal rhesus monkey thalamus assessed as standard uptake value at 81.2 MBq, iv after 95 mins by microPET", "conditions": "in vivo"}, "[15]": {"experiment": "Drug level in normal rhesus monkey frontal cortex assessed as standard uptake value at 81.2 MBq, iv after 52.5 mins by microPET", "conditions": "in vivo, 0.875 h"}, "[16]": {"experiment": "Drug level in normal rhesus monkey cerebellum assessed as standard uptake value at 81.2 MBq, iv after 22.5 mins by microPET", "conditions": "in vivo, 0.375 h", "summary_of_the_method": "(§1)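 One normal rhesus monkey, each tracer given iv via the vena saphena (81.2, 96.3 or 109.4 MBq), with 1 day between tracer injections. Dynamic brain μPET over 180 min used frames of 5 × 60 s, 5 × 120 s, 9 × 300 s and 12 × 600 s. Images were reconstructed by filtered back projection with a RAMP filter. Regional time-activity curves were expressed as SUV.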"}, "[17]": {"experiment": "Drug level in normal rhesus monkey cerebellum assessed as standard uptake value at 81.2 MBq, iv after 115 mins by microPET", "conditions": "in vivo", "summary_of_the_method": "as §1"}, "[18]": {"experiment": "Drug level in normal rhesus monkey frontal cortex assessed as standard uptake value at 81.2 MBq, iv after 22.5 mins by microPET", "conditions": "in vivo, 0.375 h"}, "[19]": {"experiment": "Drug level in normal rhesus monkey cerebellum assessed as standard uptake value at 152.9 MBq, iv after 57.5 mins by microPET", "conditions": "in vivo", "summary_of_the_method": "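One normal rhesus monkey received each tracer via the vena saphena, with 1 day between injections. Dynamic μPET ran 180 min for 18F tracers (5×60 s, 5×120 s, 9×300 s, 12×600 s) and 90 min for the 11C tracer (5×60 s, 5×120 s, 9×300 s, 3×600 s). Filtered back-projection reconstruction (RAMP filter) was used. Time-activity curves were drawn to give regional SUV.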"}, "[20]": {"experiment": "Drug level in normal rhesus monkey cerebellum assessed as standard uptake value at 152.9 MBq, iv after 85 mins by microPET", "conditions": "in vivo", "summary_of_the_method": "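One normal rhesus monkey, tracer given iv via the vena saphena (152.9 MBq), with at least 1 day between tracer injections. Dynamic brain μPET over 90 min used frames of 5 × 60 s, 5 × 120 s, 9 × 300 s and 3 × 600 s. Images were reconstructed by filtered back projection with a RAMP filter. Regional time-activity curves were expressed as SUV.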"}, "[21]": {"experiment": "Drug level in normal rhesus monkey frontal cortex assessed as standard uptake value at 152.9 MBq, iv after 10 mins by microPET", "conditions": "in vivo", "summary_of_the_method": "(§2)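 Single normal rhesus monkey; tracer given iv via the vena saphena, 1 day apart from the other tracer injections. Dynamic μPET ran 90 min (5×60 s, 5×120 s, 9×300 s, 3×600 s). Images were reconstructed by filtered back projection with a RAMP filter. Regional time-activity curves were expressed as SUV.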"}, "[22]": {"experiment": "Drug level in normal rhesus monkey frontal cortex assessed as standard uptake value at 152.9 MBq, iv after 37.5 mins by microPET", "conditions": "in vivo, 0.625 h", "summary_of_the_method": "as §2"}, "[23]": {"experiment": "Drug level in normal rhesus monkey frontal cortex assessed as standard uptake value at 152.9 MBq, iv after 57.5 mins by microPET", "conditions": "in vivo", "summary_of_the_method": "as §2"}, "[24]": {"experiment": "Drug level in normal rhesus monkey white matter assessed as standard uptake value at 152.9 MBq, iv after 22.5 mins by microPET", "conditions": "in vivo, 0.375 h"}, "[25]": {"experiment": "Drug level in normal rhesus monkey thalamus assessed as standard uptake value at 152.9 MBq, iv after 47.5 mins by microPET", "conditions": "in vivo"}, "[26]": {"experiment": "Drug level in normal rhesus monkey pons assessed as standard uptake value at 152.9 MBq, iv after 3.5 mins by microPET", "conditions": "in vivo"}, "[27]": {"experiment": "Drug level in normal rhesus monkey pons assessed as standard uptake value at 152.9 MBq, iv after 42.5 mins by microPET", "conditions": "in vivo"}, "[28]": {"experiment": "Drug level in normal rhesus monkey thalamus assessed as standard uptake value at 96.3 MBq, iv after 75 mins by microPET", "conditions": "in vivo, 1.25 h"}, "[29]": {"experiment": "Drug level in normal rhesus monkey thalamus assessed as standard uptake value at 96.3 MBq, iv after 115 mins by microPET", "conditions": "in vivo"}, "[30]": {"experiment": "Drug level in normal rhesus monkey pons assessed as standard uptake value at 96.3 MBq, iv after 57.5 mins by microPET", "conditions": "in vivo"}, "[31]": {"experiment": "Drug level in normal rhesus monkey parietal cortex assessed as standard uptake value at 96.3 MBq, iv after 2.5 mins by microPET", "conditions": "in vivo"}, "[32]": {"experiment": "Drug level in normal rhesus monkey parietal cortex assessed as standard uptake value at 96.3 MBq, iv after 22.5 mins by microPET", "conditions": "in vivo, 0.375 h"}, "[33]": {"experiment": "Drug level in normal rhesus monkey frontal cortex assessed as standard uptake value at 96.3 MBq, iv after 10 mins by microPET", "conditions": "in vivo"}, "[34]": {"experiment": "Drug level in normal rhesus monkey white matter assessed as standard uptake value at 96.3 MBq, iv after 3.5 mins by microPET", "conditions": "in vivo"}},
  "data": [
    {"smiles": "Nc1ccc2nc(-c3ccc([18F])cc3)sc2c1", "values": [
      {"measurement": "SUV", "setting": "[1]", "result": 2.36},
      {"measurement": "SUV", "setting": "[2]", "result": 5.35},
      {"measurement": "SUV", "setting": "[3]", "result": 5.16},
      {"measurement": "SUV", "setting": "[4]", "result": 5.44},
      {"measurement": "SUV", "setting": "[5]", "result": 3.04},
      {"measurement": "SUV", "setting": "[6]", "result": 5.1},
      {"measurement": "SUV", "setting": "[7]", "result": 4.93},
      {"measurement": "SUV", "setting": "[8]", "result": 4.8}
    ]},
    {"smiles": "CNc1ccc2nc(-c3ccc([18F])cc3)sc2c1", "values": [
      {"measurement": "SUV", "setting": "[9]", "result": 2.731},
      {"measurement": "SUV", "setting": "[10]", "result": 5.067},
      {"measurement": "SUV", "setting": "[11]", "result": 4.094},
      {"measurement": "SUV", "setting": "[12]", "result": 2.565},
      {"measurement": "SUV", "setting": "[13]", "result": 3.796},
      {"measurement": "SUV", "setting": "[14]", "result": 5.301},
      {"measurement": "SUV", "setting": "[15]", "result": 5.321},
      {"measurement": "SUV", "setting": "[16]", "result": 2.518},
      {"measurement": "SUV", "setting": "[17]", "result": 1.715},
      {"measurement": "SUV", "setting": "[18]", "result": 5.717}
    ]},
    {"smiles": "[11CH3]Nc1ccc(-c2nc3ccc(O)cc3s2)cc1", "note": "[PITTSBURGH COMPOUND B]", "values": [
      {"measurement": "SUV", "setting": "[19]", "result": 0.764},
      {"measurement": "SUV", "setting": "[20]", "result": 0.685},
      {"measurement": "SUV", "setting": "[21]", "result": 2.163},
      {"measurement": "SUV", "setting": "[22]", "result": 0.912},
      {"measurement": "SUV", "setting": "[23]", "result": 0.692},
      {"measurement": "SUV", "setting": "[24]", "result": 1.229},
      {"measurement": "SUV", "setting": "[25]", "result": 1.161},
      {"measurement": "SUV", "setting": "[26]", "result": 1.502},
      {"measurement": "SUV", "setting": "[27]", "result": 1.179}
    ]},
    {"smiles": "CN(C)c1ccc2nc(-c3ccc([18F])cc3)sc2c1", "values": [
      {"measurement": "SUV", "setting": "[28]", "result": 2.19},
      {"measurement": "SUV", "setting": "[29]", "result": 2.14},
      {"measurement": "SUV", "setting": "[30]", "result": 1.95},
      {"measurement": "SUV", "setting": "[31]", "result": 2},
      {"measurement": "SUV", "setting": "[32]", "result": 2.09},
      {"measurement": "SUV", "setting": "[33]", "result": 2.13},
      {"measurement": "SUV", "setting": "[34]", "result": 1.15}
    ]}
  ]
}
